This note sets out measurements from ChEMBL document CHEMBL1131442 (J Med Chem, 1998).

SMILES strings stand for the structures. pEC50, pKi: −log10 of the molar value.

In experiment [1] the target is T1, Cannabinoid receptor 1 (Rattus norvegicus, UniProt P20272). As to the kind of experiment: Binding affinity towards cannabinoid receptor 1 from rat forebrain membranes in the absence of phenylmethanesulfonylfluoride (PMSF) using 0.8 nM [3H]CP-55940 as radioligand. More on the design: species or system Membrane. The procedure, abridged: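 Rat forebrain membranes were used without PMSF treatment. Bound ligand was separated by filtration and counted by scintillation. IC50 from nonlinear regression was converted to Ki by Cheng–Prusoff.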
T1 sequence (P20272 whole entry): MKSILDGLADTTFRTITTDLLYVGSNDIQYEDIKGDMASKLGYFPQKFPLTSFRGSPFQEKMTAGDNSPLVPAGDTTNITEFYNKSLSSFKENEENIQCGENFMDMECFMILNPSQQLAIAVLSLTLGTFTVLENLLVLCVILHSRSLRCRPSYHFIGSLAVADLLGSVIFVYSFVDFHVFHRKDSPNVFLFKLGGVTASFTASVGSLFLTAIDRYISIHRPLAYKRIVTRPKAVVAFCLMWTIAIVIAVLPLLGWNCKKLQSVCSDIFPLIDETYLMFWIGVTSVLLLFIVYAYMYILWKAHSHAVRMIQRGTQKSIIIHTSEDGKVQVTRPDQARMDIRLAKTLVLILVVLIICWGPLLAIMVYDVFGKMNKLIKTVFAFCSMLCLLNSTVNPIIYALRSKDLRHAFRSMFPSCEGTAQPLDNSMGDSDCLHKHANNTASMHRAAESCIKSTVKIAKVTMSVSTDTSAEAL

Experiment [2] concerns the target Cannabinoid receptor 2 (Mus musculus, UniProt P47936). As to the kind of experiment: Binding affinity towards Cannabinoid receptor 2 from mouse spleen membranes using 0.8 nM [3H]CP-55940 as radioligand. Format: tissue-based. The procedure, abridged: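 Mouse spleen membranes, no PMSF pretreatment (amidase absent). Each well held ~30 μg membrane in TME (25 mM Tris-HCl, 5 mM MgCl2, 1 mM EDTA, pH 7.4) with 0.1% fatty acid-free BSA, 0.8 nM [3H]CP-55,940 and varied analogue concentrations, 1 h. Bound ligand was collected on GF/C filters and counted by scintillation.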

Experiment [3] addresses T1, Cannabinoid receptor 1. As to the kind of experiment: Binding affinity towards cannabinoid receptor 1 from rat forebrain membranes in the presence of phenylmethanesulfonylfluoride (PMSF) using 0.8 nM [3H]CP-55940 as radioligand. More on the design: species or system Membrane.
Experiment [4] is filed under the species Rattus norvegicus. As to the kind of experiment: Effective concentration required for stimulation of [35S]GTP-gamma-S, binding in rat microsomal membranes. The format is functional. The procedure, abridged: (§1)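 Rat brain membranes (cerebellum removed) were sucrose-gradient purified. Membrane (40–50 μg protein) was incubated 1 h at 30 °C in 10 mM Tris, 100 mM NaCl, 5 mM MgCl2, 0.1% BSA with GDP, [35S]GTPγS and eight analogue concentrations. Nonspecific binding was defined with 10 μM GTPγS, and buffer alone set the baseline. Bound label was collected on GF/B filters and counted. Two experiments were run, each point in […].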
(In general: Binding of GTPγS marks nucleotide exchange on a G protein.)

Experiment [5] is filed under the species Rattus norvegicus. Briefly: Maximal stimulation of [35S]GTP-gamma-S, binding in rat microsomal membranes expressed as Emax. Format: functional. The procedure, abridged: as §1
The species entered for experiment [6] is Rattus norvegicus. As to the kind of experiment: Effective concentration required for stimulation of [35S]GTP-gamma-S, binding in rat microsomal membranes expressed as log EC50. The format is functional. The procedure, abridged: as §1

Sequence of Cannabinoid receptor 2 (P47936 whole entry): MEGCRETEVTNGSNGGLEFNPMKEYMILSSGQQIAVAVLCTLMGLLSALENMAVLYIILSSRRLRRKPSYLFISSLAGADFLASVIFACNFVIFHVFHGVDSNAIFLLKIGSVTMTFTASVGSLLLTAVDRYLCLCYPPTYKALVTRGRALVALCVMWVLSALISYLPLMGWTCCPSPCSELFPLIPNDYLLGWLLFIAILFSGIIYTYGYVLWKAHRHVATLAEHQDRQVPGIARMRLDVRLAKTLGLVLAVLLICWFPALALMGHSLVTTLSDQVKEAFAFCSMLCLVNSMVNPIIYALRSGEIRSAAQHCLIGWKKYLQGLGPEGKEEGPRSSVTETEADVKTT

The term pKi denotes the Ki on a negative log10 scale, so that one unit is a factor of ten. On to `CCCCC/C=C\C/C=C\C/C=C\C/C=C\CCCCNC(=O)COC(C)=O`, for which the pKi in experiment [1] was 6.38; in experiment [2] it was less than 5.00.

As for `CCCCC/C=C\C/C=C\CCCCCCCC(=O)N[C@H](C)CO`, the pKi in experiment [1], in experiment [2] and in experiment [3] was 4.68 throughout.

Turning to `CCCCC/C=C\C/C=C\C/C=C\C/C=C\CCCC(=O)N[C@@H](C)CC`, the pKi in experiment [2] was 5.49; in experiment [3] it was 6.54.

In experiment [2], `CCCCC/C=C\C/C=C\C/C=C\C/C=C\CCCC(=O)N[C@@H](C)CO` gave a pKi of 5.09.

A word on the pEC50: it is the EC50 on a negative log10 scale, so that one unit is a factor of ten. Low readings indicate a large EC50, high ones a small EC50. The Emax is the size of the effect at its maximum, as opposed to the concentration needed. Consider `CCCCCCC(C)(C)c1ccc([C@@H]2C[C@H](O)CC[C@H]2CCCO)c(O)c1` [CP-55940], for which the pEC50 is 7.00 in experiment [4] and 1.70 in experiment [6]. For the same compound, the Emax in experiment [5] came out at 145%.

Take `CCCCC/C=C\C/C=C\C/C=C\C/C=C\CCCC(=O)NCCCCl`: the pKi was 6.41 in experiment [1], 6.71 in experiment [2] and 7.59 in experiment [3].

Take `CCCCC/C=C\C/C=C\C/C=C\C/C=C\CCCC(=O)NCC(F)(F)F`: the pKi in experiment [1] was 5.62; in experiment [2], 6.14; in experiment [3], 7.44.

Consider `CCCCC/C=C\C/C=C\C/C=C\C/C=C\CCCC(=O)NCCF`, for which the pKi in experiment [1] was 5.33; in experiment [2], 6.04; in experiment [3], 7.57.

As to `C=CCNC(=O)CCC/C=C\C/C=C\C/C=C\C/C=C\CCCCC`, the pKi was 5.53 in experiment [1], 6.65 in experiment [2] and 8.00 in experiment [3].

With `CCCCC/C=C\C/C=C\C/C=C\C/C=C\CCCC(=O)N[C@H](C)CO` [METHANANDAMIDE], the pEC50 in experiment [4] is 6.48. Moreover, the Emax in experiment [5] was determined as 148%. The compound also gave a pKi in experiment [2] of 6.06.

On to `CCCCC/C=C\C/C=C\C/C=C\C/C=C\CCCC(=O)NCCCl`, for which the pEC50 in experiment [4] was 6.38. Besides, the Emax in experiment [5] stood at 162%. The pKi in experiment [1] is 5.47; in experiment [2] it was 6.71; in experiment [3], 8.28.

In turn, `CCCCC/C=C\C/C=C\CCCCCCCC(=O)NCCO` [LINOLEOYLETHANOLAMIDE] had a pKi in experiment [2] of 4.60.

As for `CCCCCCCC/C=C\CCCCCCCC1=NCCO1`, the pKi in experiment [1] was 4.85; in experiment [2], 4.51.

Take `CCCCC/C=C\C/C=C\CCCCCCCC1=NCCO1`: the pKi in experiment [2] was 4.70.

As to `CCCCC/C=C\C/C=C\C/C=C\C/C=C\CCCC(=O)NC(C)(C)C`, the results for the pKi in experiment [1], in experiment [2] and in experiment [3] were 6.98, 5.94 and 7.29, respectively.

`CCCCC/C=C\C/C=C\C/C=C\C/C=C\CCCC(=O)NC[C@@H](C)O`: the values for the pKi in experiment [1], in experiment [2] and in experiment [3] were 6.20, 5.75 and 6.89, respectively.

Turning to `CCCCC/C=C\C/C=C\C/C=C\C/C=C\CCCC(=O)NC(C)CC` (stereo not drawn), the pKi in experiment [1] was 6.80; in experiment [2], 5.66; in experiment [3], 7.08.

In the case of `CCCCC/C=C\C/C=C\C/C=C\C/C=C\CCCC(=O)NC[C@H](C)O`, the pKi was 6.96 in experiment [1], 6.11 in experiment [2] and 7.45 in experiment [3].

`Cc1c(C(=O)c2cccc3ccccc23)c2cccc3c2n1[C@H](CN1CCOCC1)CO3` [WIN-552122] showed a pEC50 in experiment [4] of 6.74. Further, the Emax in experiment [5] worked out at 150%.

On to `C#CCNC(=O)CCC/C=C\C/C=C\C/C=C\C/C=C\CCCCC`, for which the pEC50 was 7.00 in experiment [4] and 1.70 in experiment [6]. In addition, the Emax in experiment [5] was 143%. The pKi was 5.31 in experiment [1], 6.54 in experiment [2] and 7.97 in experiment [3].

As to `CCCCC/C=C\C/C=C\C/C=C\C/C=C\CCCC(=O)NCC(C)C`, the pKi is 7.01 in experiment [1], 6.08 in experiment [2] and 7.04 in experiment [3].

Regarding `CCCCCCCC/C=C\CCCCCCCC(=O)NCCO` [OLEOYLETHANOLAMIDE], the pKi in experiment [1] was 4.36; in experiment [2] it was 4.51.

As to `CCCCCCCC/C=C\CCCCCCCC(=O)N[C@H](C)CO`, the figures for the pKi in experiment [1], in experiment [2] and in experiment [3] were 4.48, 4.59 and 4.72, respectively.

`CCCCC/C=C\C/C=C\C/C=C\C/C=C\CCCC(=O)N[C@H](C)CC`: the pKi in experiment [1] was 6.84; in experiment [2], 5.88; in experiment [3], 7.13.

As for `CCCCC/C=C\C/C=C\C/C=C\C/C=C\CCCC1=N[C@H](C)CO1`, the values for the pKi in experiment [1] and in experiment [2] were 6.17 and 2.17, respectively.
